Assay [1] deals with T1, Retinoic acid receptor gamma (Homo sapiens) (UniProt P13631).
T1 sequence (whole entry): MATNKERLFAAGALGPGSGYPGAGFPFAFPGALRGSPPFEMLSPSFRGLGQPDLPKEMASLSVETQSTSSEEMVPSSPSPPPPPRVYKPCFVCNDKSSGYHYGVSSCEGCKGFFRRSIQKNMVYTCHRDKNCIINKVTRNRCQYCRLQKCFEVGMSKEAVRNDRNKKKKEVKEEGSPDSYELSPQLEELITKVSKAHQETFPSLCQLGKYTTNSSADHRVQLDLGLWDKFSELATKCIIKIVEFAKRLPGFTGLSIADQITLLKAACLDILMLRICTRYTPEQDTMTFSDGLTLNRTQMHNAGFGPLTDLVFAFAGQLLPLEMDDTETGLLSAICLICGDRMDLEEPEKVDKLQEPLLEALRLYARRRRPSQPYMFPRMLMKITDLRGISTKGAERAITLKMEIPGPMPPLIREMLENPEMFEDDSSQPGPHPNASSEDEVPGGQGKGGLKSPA
Kind of assay: Relative transcriptional activation in CV-1 cells expressing RAR gamma receptor compared to ATRA; Not detectable. Type of assay: functional, cell-based. Particulars: Cercopithecidae.

In assay [2] the target is T2, Retinoic acid receptor beta (Homo sapiens) (UniProt P10826).
T2 sequence (whole entry): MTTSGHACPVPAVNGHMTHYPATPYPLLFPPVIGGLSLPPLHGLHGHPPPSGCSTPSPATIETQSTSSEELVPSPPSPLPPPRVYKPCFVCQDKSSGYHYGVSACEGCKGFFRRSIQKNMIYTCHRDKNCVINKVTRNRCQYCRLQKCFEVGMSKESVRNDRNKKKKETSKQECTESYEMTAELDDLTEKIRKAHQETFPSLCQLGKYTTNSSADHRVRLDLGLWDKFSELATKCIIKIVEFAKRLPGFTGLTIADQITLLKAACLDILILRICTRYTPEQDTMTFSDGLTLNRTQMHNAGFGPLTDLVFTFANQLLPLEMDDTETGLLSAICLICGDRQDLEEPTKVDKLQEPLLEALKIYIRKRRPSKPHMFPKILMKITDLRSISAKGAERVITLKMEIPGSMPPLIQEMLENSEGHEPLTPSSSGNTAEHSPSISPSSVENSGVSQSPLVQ
Kind of assay: Relative transcriptional activation in CV-1 cells expressing RAR beta receptor compared to ATRA; Not detectable. Type of assay: functional, cell-based. Particulars: Cercopithecidae.

The next assay deals with HL-60. Kind of assay: Effective dose for induction of HL-60 cell differentiation. Type of assay: functional, Homo sapiens. The method, boiled down:
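HL-60 cells treated with retinoid. Differentiation scored by the CD11b marker. Activity expressed relative to ATRA, as EC30/ATRA EC30.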

The target in assay [3] is T2, Retinoic acid receptor beta (Homo sapiens). Kind of assay: Inhibition of [3H]ATRA-Hl60 binding to Retinoic acid receptor beta relative to ATRA; Not detectable. The method, boiled down:
(§1)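 Competitive binding at individual RAR subtypes, run with [3H]ATRA as radioligand. Affinity is given as IC50 relative to that of ATRA.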

In assay [4] the target is T1, Retinoic acid receptor gamma (Homo sapiens). Kind of assay: Inhibition of [3H]ATRA-Hl60 binding to Retinoic acid receptor gamma relative to ATRA; Not detectable. A digest of the protocol: as §1
The target of assay [5] is T3, Retinoic acid receptor alpha (Homo sapiens) (UniProt P10276).
T3 sequence (whole entry): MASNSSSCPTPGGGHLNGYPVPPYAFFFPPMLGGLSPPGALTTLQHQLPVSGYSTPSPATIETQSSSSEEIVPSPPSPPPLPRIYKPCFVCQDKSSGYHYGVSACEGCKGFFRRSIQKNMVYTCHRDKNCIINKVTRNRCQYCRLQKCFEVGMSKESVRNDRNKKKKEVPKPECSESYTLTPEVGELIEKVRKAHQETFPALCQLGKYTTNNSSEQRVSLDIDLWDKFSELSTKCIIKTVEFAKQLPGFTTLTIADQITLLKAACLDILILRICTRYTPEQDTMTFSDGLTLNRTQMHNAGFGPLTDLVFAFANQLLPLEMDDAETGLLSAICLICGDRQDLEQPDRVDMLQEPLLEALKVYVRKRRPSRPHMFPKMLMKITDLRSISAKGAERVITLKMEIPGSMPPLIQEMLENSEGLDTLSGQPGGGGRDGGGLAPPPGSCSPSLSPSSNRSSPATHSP
Kind of assay: Relative transcriptional activation in CV-1 cells expressing RAR alpha receptor compared to ATRA; Not detectable. Type of assay: functional, cell-based. The note with it: Cercopithecidae.

For assay [6], the target named is T1, Retinoic acid receptor gamma (Homo sapiens). Kind of assay: Inhibition of [3H]ATRA-Hl60 binding to Retinoic acid receptor gamma relative to ATRA. A digest of the protocol:
as §1

Assay [7] addresses T2, Retinoic acid receptor beta (Homo sapiens). Kind of assay: Inhibition of [3H]ATRA-Hl60 binding to Retinoic acid receptor beta relative to ATRA. The method, boiled down: as §1
The target of assay [8] is T1, Retinoic acid receptor gamma (Homo sapiens). Kind of assay: Relative transcriptional activation in CV-1 cells expressing RAR gamma receptor compared to ATRA. Type of assay: functional, cell-based. Particulars: Cercopithecidae.
Assay [9] concerns the target T3, Retinoic acid receptor alpha (Homo sapiens). Kind of assay: Relative transcriptional activation in CV-1 cells expressing RAR alpha receptor compared to ATRA. Type of assay: functional, cell-based. Particulars: Cercopithecidae.
In assay [10] the target is T2, Retinoic acid receptor beta (Homo sapiens). Kind of assay: Relative transcriptional activation in CV-1 cells expressing RAR beta receptor compared to ATRA. Type of assay: functional, cell-based. Particulars: Cercopithecidae.

Consider `Cc1ccc(C)c(-n2nc(-c3ccc(-c4ccc(C(=O)O)cc4)[nH]3)cc2C(C)C)c1`, for which the Relative EC30 in assay [1], in [2] and in assay [5] was greater than 10000 nM each time. The ED30 in the assay on HL-60 was greater than 10000 nM. Also, the Relative IC50 in [3] and in assay [4] was greater than 1000 nM throughout.

With `CC(C)c1cc(-c2ccc(-c3ccc(C(=O)O)cc3)[nH]2)nn1C(C)(C)C`, the Relative IC50 worked out at 70 nM in assay [6] and 110 nM in [7]. Further, the Relative EC30 in assay [8] is 2.3 nM; in assay [9], 0.22 nM; in assay [10], 0.63 nM. In addition, in the assay on HL-60, the ED30 is recorded as 0.05 nM.

Consider `CC(C)c1cc(-c2ccc(-c3ccc(C(=O)O)cc3)[nH]2)nn1C(C)C`, for which the Relative IC50 in [7] is 660 nM; in assay [4], greater than 1000 nM. Moreover, the Relative EC30 was found to be 14 nM in assay [8], 0.19 nM in [9] and 1.8 nM in assay [10]. Also, in the assay with HL-60, the ED30 was found to be 0.27 nM.

The compound `CC1=C(/C=C/C(C)=C/C=C/C(C)=C/C(=O)O)C(C)(C)CCC1` [TRETINOIN] registered an ED30 in the assay with HL-60 of 1.5 nM.

For `CC(C)c1cc(-c2ccc(-c3ccc(C(=O)O)cc3)[nH]2)nn1CC(F)(F)F`, the Relative EC30 in assay [8] was found to be 88 nM; in assay [9], 1 nM; in assay [10] it was 15 nM. In the assay with HL-60, this compound yielded an ED30 of 0.62 nM. The Relative IC50 in assay [3] and in assay [4] was greater than 1000 nM each time.

The record behind these values is ChEMBL document CHEMBL1133434, “Novel retinoic acid receptor alpha agonists: syntheses and evaluation of pyrazole derivatives” (Bioorg Med Chem Lett, 2000).
